RAM network inh – inhibitors of the yeast RAM network | S. cerevisiae dse1pr::URA3 reporter, 5-FOA growth OD615, 2 d; analog-sensitive cbk1-as2 kinase mutant strain | inhibition, % at 50 µM | actives 1.8% (n = 190,000);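 active = inhibition above a set limit, 3 SD over mean compound inhibition, cut at about 8.4% in these data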;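 also: 0% = DMSO-only wells with no growth and 100% = 10 µM 1-NA-PP1 full growth; inhibition rescues growth on 5-FOA so higher OD means more RAM inhibition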
Measles CPE – protection of cells from measles virus; Measles virus-infected cells, CPE protection, absorbance; protection (pct of control), % at 4 µM; actives 1.5% (n = 140,000); AID 841; in the data active = protection mostly above about 24%, no sharp cut-off; inactive = mostly below about 26%
Yeast growth inh – reduces growth of yeast BB579 in restrictive medium; S. cerevisiae BB579 growth, OD615, 48 h; inhibition, % at 10 µM; actives 0.51% (n = 140,000); AID 804;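 active = inhibition above a set limit, 3 SD over the mean compound inhibition, cut at about 44% in these data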
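test system = yeast BB579 (DeaD) | buffer or medium = restrictive CSMM-D medium | doses = single compound dose of 10 µM, 0.25% DMSO final | times = 4 h preincubation and 48 h exposure at 30 °C | technique = culture absorbance at 615 nm | benchmarks = amphotericin B 10 µg/mL, positive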
Yeast lifespan up – extends the lifespan of yeast | S. cerevisiae growth with nicotinamide, OD615; deaD strain in restrictive glucose medium | inhibition of the nicotinamide effect, % at 10 µM | actives 0.68% (n = 130,000);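 active = inhibition above a set limit, placed 3 SD over the median of all compounds, cut at about 26% in these data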;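 also: 0% = nicotinamide-treated wells and 100% = cells grown without nicotinamide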
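System: DeaD-strain S. cerevisiae / Buffer or medium: CSMM-D, restrictive glucose (dextrose) synthetic minimal medium / Probe or stimulus: nicotinamide, 1.5 mM, co-present with compound / Compound: one concentration, 10 µM, DMSO 0.25% / Incubation: 48 h compound exposure at 30 °C, humidified / Technique: optical density (absorbance) at 615 nm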
RAM efflux-def – RAM network inhibition, efflux-deficient strain. shares compounds with RAM network inh. S. cerevisiae efflux-deficient reporter strain, 5-FOA growth OD615, 2 days. max inhibition, %. 1,200 tested, under 10 active; call rule not given here;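 also: plate controls were vehicle for no effect and reference inhibitor for full effect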
* = called active by the depositor; · = no result given. In the library only some 3.8% were active in any assay of this set; here they are far more common.

SMILES	RAM network inh	Measles CPE	Yeast growth inh	Yeast lifespan up	RAM efflux-def
COc1ccccc1C(NC(=O)C1CCCCC1)c1c(O)ccc2ccccc12 (stereo not drawn)	12*	18	-1	-3	5
CCn1c(/C=C/c2c[nH]c3ccccc23)nc2ccccc2c1=O	6	·	·	·	·
CCOC(=O)C1=C(NC(=S)NC(=O)c2ccccc2)c2ccccc2CC1C(C)C (stereo not drawn)	12*	50*	-43	-9	3
CN(C)S(=O)(=O)c1ccc2[nH]cc(/C=C/c3nc4ccccc4c(=O)n3-c3ccccc3)c2c1	13*	10	-34	-3	6
CCCC(=O)C1=C(O)C(C(=O)OC)C(C)(C)CC1=Nc1cccc2ccccc12 (stereo not drawn)	12*	7	-2	·	4
O=C(NCc1cn(-c2ccccc2)nc1-c1ccc(F)cc1)c1cccc([N+](=O)[O-])c1	2	12	-14	9	·
CC(C)CNC(=O)c1c(N)n(/N=C/c2ccccn2)c2nc3ccccc3nc12	15*	6	-33	-8	4
N#CCc1ccc(NS(=O)(=O)c2ccc(C3CCCCC3)cc2)cc1	11*	25	-45	0	3
CC(C)(C)NC(=O)c1ccc2nsnc2c1	2	7	-35	-5	·
C=CCN1C(=O)C(Cc2ccc(C)cc2)S/C1=N/N=C/c1ccco1 (stereo not drawn)	14*	4	-40	4	2
COc1cccc(N=C2CC(C)(C)CC(=O)/C2=C(/O)c2ccccc2)c1	1	·	·	·	·
O=C(NCc1ccccc1)C1=C[C@H](c2ccc(C(F)(F)F)cc2)C[C@H](OCc2ccc(CO)cc2)O1	12*	·	·	·	4
Cc1cc(C)n(-c2nc(C)nc3c2cnn3-c2ccccc2)n1	3	8	-51	-15	·
CCOC(=O)c1sc(NC(=S)NC(=O)c2ccccc2)c(C(=O)OCC)c1C	5	6	-8	1	·
Cc1ccc(C(=O)NCc2ccco2)cc1Br	-2	23	-41	-6	·
C=CCNC(=O)/C(=C\c1ccc(Br)cc1)NC(=O)c1ccccc1OC	6	·	·	·	·
COc1ccc(Nc2nc3ccc(C)cn3c(=O)c2/C=N/O)cc1	5	·	·	·	·
CCN(CC)S(=O)(=O)c1ccc(N2CCOCC2)c(NC(=O)CCC2CCCCC2)c1	14*	9	-30	3	2
NC(=O)Cn1c(=O)n(CCc2ccccc2)c(=O)c2c3c(sc21)CCCC3	0	11	-5	-7	·
O=C(Nc1ccc(Oc2ccccc2)cc1)c1ccc(Cn2c(=O)[nH]c3ccsc3c2=O)cc1	5	4	-36	5	·
COc1ccc(O[C@H]2C=C[C@@H](c3ccccc3)O[C@@H]2CO/N=C(\C)CCC(=O)OC[C@H]2O[C@H](c3ccccc3)C=C[C@@H]2Oc2ccc(OC)cc2)cc1	25*	4	-52	3	6
COC(=O)c1cc(=O)c2c(C)nc(C(Cl)(Cl)Cl)nc2[nH]1	4	·	·	·	·
O=C(Nc1ccon1)c1ccc(S(=O)(=O)N2CCOCC2)cc1	1	·	·	·	·
Cc1ccc(CN2CCN(Cc3cccn3-c3nccs3)CC2CCO)cc1 (stereo not drawn)	0	·	·	·	·
Cc1ccccc1OCC(=O)OCC(=O)c1ccc(OCc2ccccc2)cc1	12*	22	-27	6	4
SMILES	RAM network inh	Measles CPE	Yeast growth inh	Yeast lifespan up	RAM efflux-def
Cc1onc(-c2c(F)cccc2Cl)c1C(N)=S	1	·	·	·	·
COc1ccccc1OC(=O)CCN1c2ccccc2Sc2ccccc21	14*	13	-23	1	6
O=C(/C=C/c1cccs1)Nc1ccc(Br)cn1	1	12	-6	-7	·
COc1ccc(C(=O)O/N=C/c2c(C(F)(F)F)nn(C)c2SCc2ccccc2Cl)cc1	12*	19	-63	6	4
COc1ccccc1OCC(=O)Nc1ccc(-c2nnc(-c3ccco3)o2)cc1	12*	·	·	·	2
CCCCCOc1ccc(CSc2ncn[nH]2)cc1	24*	14	-26	·	1
CCOc1cc(S(=O)(=O)Nc2ccc(CC)cc2)ccc1Cl	14*	17	-69	11	1
O=C(Nc1cnn(Cc2ccc(Cl)c(Cl)c2)c1)c1nc2ncccn2n1	2	4	-16	-6	·
CCC1(C)CC(CCNS(=O)(=O)c2ccc(C)cc2)(c2ccc(C)cc2)CCO1 (stereo not drawn)	16*	10	-53	-15	4
